≈ marks a conversion by molar mass, not a printed value. Entries after “also recorded” stand apart in the source; their conditions may differ.
Assays:
[1] = Solubility testing in PEG-300-based injectable formulation; format: physicochemical; settings: for Maximum soluble dose: IP injection, injectable formulation; for Relative solubility in the PEG-300-based formulation: comparison in words; for Maximum amount that could be administered IP in the PEG-300 formulation: injection volume limit of ~0.5 mL, mice
In short: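 Formulation: 10% ethanol (v/v), 10% glycerol (v/v), 10% 2-hydroxypropyl-β-cyclodextrin (w/v), 35% PEG-300 (v/v) in water. Pre-weighed compound was dissolved or suspended in ethanol, then combined with the other components and vortexed 15 min to make a 28 mM solution or suspension. […] IP dose was limited by an injection volume of ~0.5 mL.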

AkaLuc = AkaLuc with AkaLumine, intrapulmonary locations; cited from earlier work
Antares [2] = target: T1, Antares (Oplophorus gracilirostris, UniProt Q9GV45, A31E/A60N/A81I/F95D/I117V/K70R/L54V/L99Q/M102K/N193R/P142E/Q151K/Q38R/Q45L/V71I/Y165I); assay: Decay of Antares luminescence signal over time; format: biochemical; settings: purified Antares, 60 min
Antares [3] = target: T1, Antares
Antares [4] = target: T1, Antares; assay: Enzymatic analysis of Antares with furimazine analogs; format: biochemical; settings: purified Antares; for Vmax and thereby kcat compared to furimazine: DPBS with 0.01% FBS
Antares [5] = target: T1, Antares; assay: Hydrodynamic transfection and bioluminescence imaging of nude mice; format: in vivo
[6] = format: in vivo, mice
In short: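 Male C57Bl/6 mice, 4 months old, received three daily IP injections: 12 mg P-407 in 480 µL water; 12 mg P-407 plus 1.7 mg test compound in 480 µL water; or test compound in P-407 at 1.3 or 4.2 µmol. Body weight was tracked. On day 4 mice were euthanized by CO2 and cardiac exsanguination, with terminal blood taken for CBC and serum biochemistry. Lung, liver and kidney were examined histologically.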

Orange CaMBI [7] = format: in vivo, mice; settings: sustained-release HFz (P-407)
In short: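 Transgenic mice doubly hemizygous for albumin-Cre and CAG-LSL-Orange CaMBI 110, abdominal hair removed, anesthetized with IP ketamine 200 mg/kg in 100 µL water. Test compound given with poloxamer-407 in 480 µL water. Imaged in a lab-built system, time-lapse with <1 s exposures on a consumer digital camera, with vasopressin given. Decay fitted as monoexponential.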

Antares [8] = target: T1, Antares; assay: Spectral analysis of Antares with furimazine analogs; format: biochemical; settings: 400 to 700 nm
[9] = Substrate stability at 37 °C in DPBS with or without 10% FBS; format: in vitro ADME
physchem = settings: aqueous with cosolvent or surfactant or cyclodextrin
Antares [10] = target: T1, Antares; settings: limited amount of furimazine that can be administered; cited from earlier work
Orange CaMBI [11] = settings: liver; cited from earlier work
[12] = previously published PEG-300-based aqueous formulation; cited from earlier work
[13] = 1.3 μmol IP, PEG-300 formulation, mouse liver

SMILES: Oc1c(Cc2ccccc2)nc2c(-c3ccncc3)nc(-c3ccccc3)cn12 [8pyDTZ, reference compound]
- Maximum soluble dose [1]: 4 µmol

SMILES: CN(C)c1ccc(/C=C/C=C/C2=N[C@@H](C(=O)O)CS2)cc1 [AkaLumine]
- Detectable light per reporter molecule relative to FLuc and D-luciferin (AkaLuc): ~ 13 times

SMILES: O=c1c(Cc2ccccc2)nc2c(-c3ccccc3)[nH]c(-c3ccccc3)cn1-2 [DTZ, diphenylterazine, reference compound]
- Maximum soluble dose [1]: 1 µmol

SMILES: O=c1c(Cc2ccco2)nc2c(Cc3ccccc3)[nH]c(-c3ccc(O)cc3)cn1-2 [compound A, 8-benzyl-2-(furan-2-ylmethyl)-6-(4-hydroxyphenyl)imidazo[1,2-a]pyrazin-3(7H)-one]
- Appearance at 28 mM in the PEG-300-based formulation ([1]; 28 mM, backlit image): insoluble pellet
- Decrease of light output over time compared with the other substrates (Antares [2]): decreased more rapidly over time
- Total integrated output compared with furimazine (Antares [3]; 1.3 μmol IP, PEG-300 vehicle, liver): more total integrated output

SMILES: O=c1c(Cc2ccco2)nc2c(Cc3ccccc3)[nH]c(-c3cccc(O)c3)cn1-2 [compound B, 8-benzyl-2-(furan-2-ylmethyl)-6-(3-hydroxyphenyl)imidazo[1,2-a]pyrazin-3(7H)-one]
- kcat/KM compared to furimazine (Antares [4]): higher kcat/KM
- Integrated signal over 20 min compared with Antares2-DTZ (Antares [5]; 4.2 μmol HFz IP): significantly exceed that of Antares2-DTZ
- Integrated signal over 20 min compared with LumiScarlet-8pyDTZ (Antares [5]; 4.2 μmol HFz IP): appeared higher than that of LumiScarlet-8pyDTZ, but narrowly missed statistical significance
- Persistence of emission (Antares [5]; 4.2 μmol HFz IP, 20 min): uniquely sustained emission
- Gross examination of organs and histology of liver, lung and kidney ([6]; HFz with P-407, three daily IP injections, listed as HFz): no signs of toxicity; also recorded: no abnormalities were found
- Relative solubility in the PEG-300-based formulation [1]: noticeably more soluble than compounds A and C
- Maximum amount that could be administered IP in the PEG-300 formulation [1]: up to 13.3 μmol
- Saturating dose (Antares [3]; IP, PEG-300 formulation, liver): 4.2 µmol
- Light (brightness) relative to the maximum/saturating dose of furimazine (Antares [3]; substrate at saturating (maximal) dose, IP, Antares-expressing transgenic mice): approximately four-fold
- Time signals were bright enough to be seen by the naked eye in the dark (Orange CaMBI [7]): > 1 h
- Time of peak brightness after substrate injection (Orange CaMBI [7]; liver): 24 min
- Time after injection at which brightness dropped to half of its peak (Orange CaMBI [7]; monoexponential kinetics): ~ 60 min

SMILES: Nc1cccc(-c2cn3c(=O)c(Cc4ccco4)nc-3c(Cc3ccccc3)[nH]2)c1 [compound C, 6-(3-aminophenyl)-8-benzyl-2-(furan-2-ylmethyl)imidazo[1,2-a]pyrazin-3(7H)-one]
- Maximum amount that could be administered IP in the PEG-300 formulation [1]: 4.2 µmol

SMILES: O=c1c(Cc2ccco2)nc2c(Cc3ccccc3)[nH]c(-c3cccc(O)c3F)cn1-2 [compound D, 8-benzyl-6-(2-fluoro-3-hydroxyphenyl)-2-(furan-2-ylmethyl)imidazo[1,2-a]pyrazin-3(7H)-one]
- Vmax and thereby kcat compared to furimazine (Antares [4]): improved Vmax and thereby kcat versus furimazine
- Effect on emission spectrum of Antares (Antares [8]): do not alter the emission spectrum of Antares
- Stability in serum compared to furimazine [9]: retaining the improved stability in serum
- Signal output compared with HFz (Antares [3]; [13]): brighter signal outputs than HFz

SMILES: Nc1cccc(-c2cn3c(=O)c(Cc4ccco4)nc-3c(Cc3ccccc3)[nH]2)c1F [compound E, 6-(3-amino-2-fluorophenyl)-8-benzyl-2-(furan-2-ylmethyl)imidazo[1,2-a]pyrazin-3(7H)-one]
- Vmax and thereby kcat compared to furimazine (Antares [4]): improved Vmax and thereby kcat versus furimazine
- Effect on emission spectrum of Antares (Antares [8]): do not alter the emission spectrum of Antares
- Stability in serum compared to furimazine [9]: retaining the improved stability in serum
- Improvement of signal output over HFz (Antares [3]; [13]): approximately three-fold
- Signal output compared with HFz (Antares [3]; [13]): brighter signal outputs than HFz

SMILES: Nc1cccc(-c2cn3c(=O)c(Cc4ccco4)nc-3c(Cc3ccccc3F)[nH]2)c1F [compound F, 6-(3-amino-2-fluorophenyl)-8-(2-fluorobenzyl)-2-(furan-2-ylmethyl)imidazo[1,2-a]pyrazin-3(7H)-one]
- Vmax and thereby kcat compared to compound E (Antares [4]): higher Vmax and thereby kcat
- Brightness compared with AkaLuc with AkaLumine (Antares [5]; 1.3 μmol FFz IP, not statistically significant): tended to produce more brightness
- Body weight, blood chemistry, or histology ([6]; 1.3 μmol FFz in P-407 daily for three days): No abnormalities
- Blood chemistry ([6]; 4.2 μmol FFz, daily for three days): abnormal blood chemistry
- Dose that can be safely administered ([6]; in P-407, IP, mice): 1.3 µmol
- solubility (physchem): 8.8 mM (≈ 3810 µg/mL)
- Peak signal compared to compound E (Antares [3]; 1.3 μmol, in vivo): further increase in peak signal
- Light from mouse liver, 1.3 μmol FFz compared with 4.2 μmol HFz (Antares [3]; IP): more light
- Light, 4.2 μmol compared with 1.3 μmol of FFz (Antares [3]; IP): more light

SMILES: O=c1c(Cc2ccco2)nc2c(Cc3ccccc3)[nH]c(-c3ccccc3)cn1-2 [furimazine]
- Photon output of Antares relative to FLuc in vivo (Antares [10]): ~ three-fold
- Solubility in the PEG-300-based formulation ([1]; 35% PEG-300, 10% ethanol, 10% glycerol, 10% hydroxypropylcyclodextrin in water): 2.8 mM (≈ 1070 µg/mL)
- Relative solubility in the PEG-300-based formulation [1]: more soluble than DTZ
- Duration of previous Orange CaMBI imaging sessions (Orange CaMBI [11]): ≤ 6 min
- Maximum dosage limited by poor aqueous solubility [12]: 1.3 µmol

From publication PMC10907227 (Nature methods, 2020)
